The values that follow come from ChEMBL document CHEMBL1133744, “Synthesis and biological evaluation of bombesin constrained analogues” (J Med Chem, 2000).

The target of test [1] is Gastrin-releasing peptide receptor (Rattus norvegicus, UniProt P52500). Kind of test: In vitro binding affinity against bombesin / GRP receptors on rat pancreatic acini. The method, boiled down:
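Male Wistar rat dispersed pancreatic acini (about 1 mg/mL protein) incubated 60 min at 37 °C with 20 pM (3-[125I]iodotyrosyl15)GRP and varying analogue; pellet centrifuged at 10000g, washed twice, counted. Nonspecific binding with 10 μM unlabeled BN. Specific binding as %, mean ± SD of three experiments in duplicate.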

A short description of test [2]: Binding affinity against BN (bombesin) / GRP receptors in Swiss 3T3 cells. Type of test: cell-based, Mus musculus. The method, boiled down:
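Intact Swiss 3T3 cells (seeded 10⁵/well, 24 h in serum-free medium with 0.2% BSA) incubated 1 h at 22 °C in DMEM/0.2% BSA with 20 pM (3-[125I]iodotyrosyl15)GRP and varying compound; washed with cold PBS/0.2% BSA, NaOH-solubilized, radioactivity counted. Nonspecific binding with 10 μM BN. Duplicates, at least three separate trials.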

The nature of test [3]: Compound was tested for stimulating [3H]-thymidine accumulation in Swiss 3T3 cells. Type of test: functional, cell-based. The settings on record: Mus musculus, NIH3T3, 24 h. The method, boiled down: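 Swiss 3T3 cells seeded 10⁵/well, 24 h in medium with 0.2% BSA without serum, then 24 h in DMEM/0.2% BSA; treated 24 h at 37 °C with varying analogue alone or with 10^-7 M BN, then 0.5 μCi [3H]thymidine for 2 h; TCA-precipitable radioactivity after NaOH solubilization. Agonism tested up to 10^-6 M.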

Another test is filed under the species Rattus norvegicus. Briefly: Compound was tested for stimulating amylase secretion on rat pancreatic acini. In kind it is functional, organism-based. The method, boiled down:
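Dispersed pancreatic acini from male Wistar rats (200-300 g), about 1 mg protein/mL, incubated 30 min at 37 °C in HEPES pH 7.4 buffer with 1% BSA; amylase by Phadebas method, expressed as % of maximal BN response. Antagonism: varying analogue with 1 nM BN. Duplicate incubations.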

Chain of Gastrin-releasing peptide receptor (P52500 whole entry): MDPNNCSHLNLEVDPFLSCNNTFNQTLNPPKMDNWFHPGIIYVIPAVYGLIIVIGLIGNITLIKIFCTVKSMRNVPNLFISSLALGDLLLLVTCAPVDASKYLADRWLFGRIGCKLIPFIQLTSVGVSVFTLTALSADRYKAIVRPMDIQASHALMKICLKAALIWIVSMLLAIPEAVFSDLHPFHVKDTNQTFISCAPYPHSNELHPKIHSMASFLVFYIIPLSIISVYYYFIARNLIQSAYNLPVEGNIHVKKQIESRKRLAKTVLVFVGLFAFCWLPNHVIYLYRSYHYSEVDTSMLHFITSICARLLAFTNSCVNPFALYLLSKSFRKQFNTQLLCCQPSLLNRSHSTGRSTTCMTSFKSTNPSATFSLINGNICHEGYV

Broadly, the Ki is a dissociation constant, usually derived from enzyme kinetics or from competition with a known ligand. Read a low Ki as a stronger hold on the target. Turning to `CC(C)C[C@H](NC(=O)[C@H](CC(C)C)NC(=O)[C@H](Cc1cnc[nH]1)NC(=O)c1ccc(NC(=O)[C@H](C)NC(=O)[C@H](Cc2c[nH]c3ccccc23)NC(=O)[C@H](CCC(N)=O)NC(=O)[C@H](N)Cc2ccccc2)cc1)C(N)=O`, the Ki in test [1] turned out to be 2250 nM.

`CC(C)C[C@@H](NC(=O)[C@H](Cc1c[nH]cn1)NC(=O)CN1CCCC[C@H](NC(=O)[C@H](C)NC(=O)[C@H](Cc2c[nH]c3ccccc23)NC(=O)[C@H](CCC(N)=O)NC(=O)[C@H](N)Cc2ccccc2)C1=O)C(=O)NO`: the results for the inhibition constant Ki in test [1] and in test [2] were 127 nM and 53 nM, respectively.

For `CC(C)C[C@H](NC(=O)[C@H](CC(C)C)NC(=O)[C@H](Cc1c[nH]cn1)NC(=O)CNC(=O)[C@@H](NC(=O)[C@H](C)NC(=O)[C@H](Cc1c[nH]c2ccccc12)NC(=O)[C@H](CCC(N)=O)NC(=O)C(N)Cc1ccccc1)C(C)C)C(N)=O` (stereo in doubt) [listing 1 of 3 here], in test [1], the affinity, expressed as Ki, was 3.2 nM.

Broadly, the EC50 is the concentration giving half of the maximal effect. A high value points to a less potent agent. Take `CC(C)C[C@H](NC(=O)[C@H](CC(C)C)NC(=O)[C@H](Cc1c[nH]cn1)NC(=O)CN1CCCC[C@H](NC(=O)[C@H](C)NC(=O)[C@H](Cc2c[nH]c3ccccc23)NC(=O)[C@H](CCC(N)=O)NC(=O)[C@H](N)Cc2ccccc2)C1=O)C(N)=O`: the EC50 in test [3] was 0.02 nM; in the test listed under Rattus norvegicus, 0.22 nM. Also, the Ki in test [1] is 1.7 nM; in test [2], 1 nM.

Take `CC(C)C[C@H](NC(=O)[C@H](CC(C)C)NC(=O)[C@H](Cc1c[nH]cn1)NC(=O)CNC(=O)[C@@H](NC(=O)[C@H](C)NC(=O)[C@H](Cc1c[nH]c2ccccc12)NC(=O)[C@H](CCC(N)=O)NC(=O)C(N)Cc1ccccc1)C(C)C)C(N)=O` (stereo in doubt) [listing 2 of 3 here]: the Ki in test [2] turned out to be 6.3 nM.

The molecule `CC(C)C[C@H](NC(=O)[C@H](CC(C)C)NC(=O)[C@H](Cc1cnc[nH]1)NC(=O)c1ccccc1NC(=O)[C@H](C)NC(=O)[C@H](Cc1c[nH]c2ccccc12)NC(=O)[C@H](CCC(N)=O)NC(=O)[C@H](N)Cc1ccccc1)C(N)=O` gave a Ki in test [1] of 650 nM.

`CCCCC(O)[C@@H](CC(C)C)NC(=O)[C@H](Cc1c[nH]cn1)NC(=O)CN1CCCC[C@H](NC(=O)[C@H](C)NC(=O)[C@H](Cc2c[nH]c3ccccc23)NC(=O)[C@H](CCC(N)=O)NC(=O)[C@H](N)Cc2ccccc2)C1=O` (some centres undefined): the values for the Ki in test [1] and in test [2] were 9 nM and 2 nM, respectively.

In the case of `COC(=O)[C@H](CC(C)C)NC(=O)[C@H](Cc1c[nH]cn1)NC(=O)CN1CCCC[C@H](NC(=O)[C@H](C)NC(=O)[C@H](Cc2c[nH]c3ccccc23)NC(=O)[C@H](CCC(N)=O)NC(=O)CCc2ccc(O)cc2)C1=O`, the figures for the Ki in test [1] and in test [2] were 3.1 nM and 1.2 nM, respectively.

On to `COC(=O)[C@H](CC(C)C)NC(=O)[C@H](Cc1c[nH]cn1)NC(=O)CN1CCCC[C@H](NC(=O)[C@H](C)NC(=O)[C@H](Cc2c[nH]c3ccccc23)NC(=O)[C@H](CCC(N)=O)NC(=O)[C@H](N)Cc2ccccc2)C1=O`, for which the figures for the Ki in test [1] and in test [2] were 5.2 nM and 2 nM, respectively.

`CC(C)C[C@H](NC(=O)[C@H](CC(C)C)NC(=O)[C@H](Cc1c[nH]cn1)NC(=O)CN1C(=O)[C@@H](NC(=O)[C@H](C)NC(=O)[C@H](Cc2c[nH]c3ccccc23)NC(=O)[C@H](CCC(N)=O)NC(=O)[C@H](N)Cc2ccccc2)N=C(c2ccccc2)c2ccccc21)C(N)=O`: the affinity in test [1] corresponds to a Ki of 500 nM.

For the molecule `CC(C)C[C@H](NC(=O)[C@H](CC(C)C)NC(=O)[C@H](Cc1c[nH]cn1)NC(=O)CN1CCCC[C@H](NC(=O)[C@H](C)NC(=O)[C@H](Cc2c[nH]c3ccccc23)NC(=O)[C@H](CCC(N)=O)NC(=O)CCc2ccc(O)cc2)C1=O)C(N)=O`, the EC50 worked out at 0.2 nM in test [3] and 0.05 nM in the test listed under Rattus norvegicus. The Ki in test [1] worked out at 1.8 nM; in test [2], 2 nM.

As for `CC(C)C[C@H](NC(=O)[C@H](CC(C)C)NC(=O)[C@H](Cc1cnc[nH]1)NC(=O)CN1CC[C@H](NC(=O)[C@H](C)NC(=O)[C@H](Cc2c[nH]c3ccccc23)NC(=O)[C@H](CCC(N)=O)NC(=O)[C@H](N)Cc2ccccc2)C1=O)C(N)=O`, in test [1], the Ki is 225 nM.

Consider `CC(C)C[C@H](NC(=O)[C@H](CC(C)C)NC(=O)[C@H](Cc1c[nH]cn1)NC(=O)CNC(=O)[C@@H](NC(=O)[C@H](C)NC(=O)[C@H](Cc1c[nH]c2ccccc12)NC(=O)[C@H](CCC(N)=O)NC(=O)C(N)Cc1ccccc1)C(C)C)C(N)=O` (stereo in doubt) [listing 3 of 3 here], for which the EC50 worked out at 0.08 nM in test [3] and 0.03 nM in the test listed under Rattus norvegicus.

In the case of `CC(C)C[C@H](NC(=O)[C@H](CC(C)C)NC(=O)[C@H](Cc1cnc[nH]1)NC(=O)c1cccc(NC(=O)[C@H](C)NC(=O)[C@H](Cc2c[nH]c3ccccc23)NC(=O)[C@H](CCC(N)=O)NC(=O)[C@H](N)Cc2ccccc2)c1)C(N)=O`, the Ki in test [1] came to 300 nM.

`CCCCC(O)[C@@H](CC(C)C)NC(=O)[C@H](Cc1c[nH]cn1)NC(=O)CN1CCCC[C@H](NC(=O)[C@H](C)NC(=O)[C@H](Cc2c[nH]c3ccccc23)NC(=O)[C@H](CCC(N)=O)NC(=O)CCc2ccc(O)cc2)C1=O` (some centres undefined): the Ki in test [1] came to 3.8 nM; in test [2] it was 0.8 nM.

As for `CC(C)C[C@@H](NC(=O)[C@H](Cc1c[nH]cn1)NC(=O)CN1CCCC[C@H](NC(=O)[C@H](C)NC(=O)[C@H](Cc2c[nH]c3ccccc23)NC(=O)[C@H](CCC(N)=O)NC(=O)CCc2ccc(O)cc2)C1=O)C(=O)NO`, the Ki in test [1] was determined as 13 nM; in test [2], 11 nM.
